From ChEMBL document CHEMBL1806488, “Design, synthesis and biological evaluation of 2'-deoxy-2',2'-difluoro-5-halouridine phosphoramidate ProTides” (Bioorg Med Chem, 2011)

Legend:
Felid alphaherpesvirus 1 = assay: Antiviral activity against Feline herpesvirus infected in cat CRFK cells assessed as inhibition of virus-induced cytopathic effect after 4 days by microscopic analysis; assay type: functional, organism-based; settings: Felid alphaherpesvirus 1, CRFK, 96 h
Outline: (§1)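 Confluent monolayers (CRFK for feline herpes virus; HEL for HSV-2 G) were inoculated with 100 CCID50 of virus in the presence of compound at 200, 40, 8, … μM. Cytopathicity was scored once it was complete in untreated infected controls.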

FM3A = assay: Antiproliferation activity against mouse FM3A cells after 2 days by coulter counter; assay type: cell-based; settings: 48 h
Outline: (§2)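 L1210, FM3A, CEM or HeLa cells at 300,000–500,000 cells/mL were mixed 1:1 with compound dilutions. Incubation at 37 °C lasted 2 days (L1210, FM3A) or 3 days (CEM, HeLa), after which cells were counted with a Coulter counter.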

Human alphaherpesvirus 1 [1] = assay: Antiviral activity against acyclovir-resistant TK-deficient Herpes simplex virus-1 KOS infected in human HEL cells assessed as inhibition of virus-induced cytopathic effect after 4 days by microscopic analysis; assay type: functional, organism-based; settings: Human alphaherpesvirus 1, KOS, 96 h
Human betaherpesvirus 5 [2] = assay: Antiviral activity against Human cytomegalovirus Davis infected in human HEL cells assessed as reduction in the virus plaque formation; assay type: functional, organism-based; settings: Human betaherpesvirus 5, Davis
Outline: (§3)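 HEL cells were infected with 100 PFU of HCMV (AD-169 or Davis) in the presence of compound.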

HeLa = assay: Antiproliferation activity against human HeLa cells after 3 days by coulter counter; assay type: cell-based; settings: 72 h; outline: as §2
[3] = Cytotoxicity against cat CRFK cells by colorimetric formazan-based MTS assay; assay type: cell-based, Felis catus
Human alphaherpesvirus 3 [4] = assay: Antiviral activity against thymidine kinase-deficient Varicella-zoster virus 07-1 infected in human HEL cells assessed as reduction in the virus plaque formation; assay type: functional, organism-based; settings: Human alphaherpesvirus 3, 07-1, HEL
Human betaherpesvirus 5 [5] = assay: Antiviral activity against Human cytomegalovirus AD-169 infected in human HEL cells assessed as reduction in the virus plaque formation; assay type: functional, organism-based; settings: Human betaherpesvirus 5, AD169, HEL; outline: as §3
Human alphaherpesvirus 3 [6] = assay: Antiviral activity against Varicella-zoster virus OKA expressing thymidine kinase infected in human HEL cells assessed as reduction in the virus plaque formation; assay type: functional, cell-based; settings: Human alphaherpesvirus 3, strain Oka vaccine
Human alphaherpesvirus 1 [7] = assay: Antiviral activity against Herpes simplex virus 1 KOS infected in human HEL cells assessed as inhibition of virus-induced cytopathic effect after 4 days by microscopic analysis; assay type: functional, organism-based; settings: Human alphaherpesvirus 1, KOS, 96 h
HEL = assay: Cytotoxicity against human HEL cells by colorimetric formazan-based MTS assay; assay type: cell-based
[8] = Cytotoxicity against human HEL cells assessed as alteration of normal cell morphology by microscopic analysis; assay type: cell-based
Outline: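 Uninfected HEL cells were examined under the microscope. The minimum cytotoxic concentration is the lowest concentration causing a detectable alteration of normal cell morphology.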

L1210 = assay: Antiproliferation activity against mouse L1210 cells after 2 days by coulter counter; assay type: cell-based; settings: L1210, 48 h; outline: as §2
Human alphaherpesvirus 2 = assay: Antiviral activity against Herpes simplex virus-2 G infected in human HEL cells assessed as inhibition of virus-induced cytopathic effect after 4 days by microscopic analysis; assay type: functional, organism-based; settings: Human alphaherpesvirus 2, strain G, 96 h; outline: as §1
Vaccinia virus = assay: Antiviral activity against Vaccinia virus infected in human HEL cells assessed as inhibition of virus-induced cytopathic effect after 4 days by microscopic analysis; assay type: functional, organism-based; settings: Orthopoxvirus vaccinia, 96 h
CCRF-CEM = assay: Antiproliferation activity against human CEM cells after 3 days by coulter counter; assay type: cell-based; settings: 72 h; outline: as §2
Thymidine kinase [9] = molecular target: T1, Thymidine kinase (Human alphaherpesvirus 1, UniProt Q9QNF7); assay: Inhibition of Herpes simplex virus-1 thymidine kinase-mediated phosphorylation of [methyl-3H]dThd at 1 uM after 30 mins by scintillation counting
T1 sequence (Q9QNF7 whole entry): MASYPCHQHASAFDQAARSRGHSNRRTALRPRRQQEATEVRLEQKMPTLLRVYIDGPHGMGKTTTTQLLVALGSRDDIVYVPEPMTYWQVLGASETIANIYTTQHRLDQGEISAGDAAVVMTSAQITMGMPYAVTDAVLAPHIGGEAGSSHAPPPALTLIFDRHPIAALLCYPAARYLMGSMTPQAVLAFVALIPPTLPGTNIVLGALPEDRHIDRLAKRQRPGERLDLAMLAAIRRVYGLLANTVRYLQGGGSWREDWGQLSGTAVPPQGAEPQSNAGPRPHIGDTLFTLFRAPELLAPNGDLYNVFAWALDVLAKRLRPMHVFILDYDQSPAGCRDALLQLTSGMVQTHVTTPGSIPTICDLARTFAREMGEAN

Human alphaherpesvirus 3 [10] = assay: Antiviral activity against thymidine kinase-deficient Varicella-zoster virus YS/R infected in human HEL cells assessed as reduction in the virus plaque formation; assay type: functional, organism-based; settings: Human alphaherpesvirus 3, YS/R
Human alphaherpesvirus 3 [11] = assay: Antiviral activity against Varicella-zoster virus YS expressing thymidine kinase infected in human HEL cells assessed as reduction in the virus plaque formation; assay type: functional, organism-based; settings: Human alphaherpesvirus 3, YS
[12] = Inhibition of Varicella-zoster virus thymidine kinase-mediated phosphorylation of [methyl-3H]dThd at 1 uM after 30 mins by scintillation counting; design: species or system Human alphaherpesvirus 3
Thymidine kinase [13] = molecular target: T2, Thymidine kinase (Feline herpesvirus 1, UniProt P13159); assay: Inhibition of Feline herpesvirus thymidine kinase assessed as phosphorylation of 1 uM [methyl-3H]dThd after 30 mins by scintillation counting; design: species or system Felid alphaherpesvirus 1
T2 sequence (P13159 whole entry): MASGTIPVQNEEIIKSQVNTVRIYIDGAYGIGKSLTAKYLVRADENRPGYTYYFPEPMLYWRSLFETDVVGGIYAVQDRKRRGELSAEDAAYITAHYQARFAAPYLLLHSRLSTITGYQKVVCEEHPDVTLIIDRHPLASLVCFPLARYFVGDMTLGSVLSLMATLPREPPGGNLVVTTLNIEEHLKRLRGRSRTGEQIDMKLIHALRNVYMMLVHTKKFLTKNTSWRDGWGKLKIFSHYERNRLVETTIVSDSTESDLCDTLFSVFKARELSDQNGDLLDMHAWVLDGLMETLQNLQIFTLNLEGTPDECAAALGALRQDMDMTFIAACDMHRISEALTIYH

Row | SMILES | EC50 (Felid alphaherpesvirus 1) [µM] | IC50 (FM3A) [µM] | EC50 (Human alphaherpesvirus 1 [1]) [µM] | EC50 (Human betaherpesvirus 5 [2]) [µM] | IC50 (HeLa) [µM] | CC50 ([3]; crfk) [µM] | EC50 (Human alphaherpesvirus 3 [4]) [µM] | EC50 (Human betaherpesvirus 5 [5]) [µM] | EC50 (Human alphaherpesvirus 3 [6]) [µM] | EC50 (Human alphaherpesvirus 1 [7]) [µM] | CC50 (HEL) [µM] | MCC [8] [µM] | IC50 (L1210) [µM] | EC50 (Human alphaherpesvirus 2) [µM] | EC50 (Vaccinia virus) [µM] | IC50 (CCRF-CEM) [µM] | other results
1 | C[C@H](NP(=O)(OC[C@H]1O[C@@H](n2cc(Cl)c(=O)[nH]c2=O)C(F)(F)[C@@H]1O)Oc1ccccc1)C(=O)OCc1ccccc1 (stereo partly drawn) | > 100 | 226 | > 100 | > 50 | 200 | > 100 | > 50 | > 50 | > 50 | > 100 | ≥ 100 | > 50 | 175 | > 100 | > 100 | 196 | 
2 | Nc1nc2c(ncn2COCCO)c(=O)[nH]1 [ACYCLOVIR] | 1 |  |  |  |  |  |  |  |  |  | > 400 | > 250 |  |  | > 250 |  | CC50 ([3]; CRFK cells): > 100 µM
3 | C[C@H](NP(=O)(OC[C@H]1O[C@@H](n2cc(I)c(=O)[nH]c2=O)C(F)(F)[C@@H]1O)Oc1cccc2ccccc12)C(=O)OCc1ccccc1 (stereo partly drawn) | > 20 |  | > 20 | > 50 | 29 | 36 | 37 | > 50 | 8.5 | > 20 | 49 | > 50 | 23 | > 20 | > 20 | 21 | 
4 | O=c1[nH]c(=O)n([C@@H]2O[C@H](CO)[C@@H](O)C2(F)F)cc1Br | 2.4 | > 500 | 73 | > 50 | 458 | > 100 | > 50 | > 50 | 11 | 15 | > 100 | > 50 | > 500 | > 100 | > 100 | > 500 | IC50 (Thymidine kinase [9]): 7.5 µM; EC50 (Human alphaherpesvirus 3 [10]): > 50 µM; EC50 (Human alphaherpesvirus 3 [11]): 23 µM; IC50 [12]: 26 µM; IC50 (Thymidine kinase [13]): 34 µM
5 | Nc1ccn(C[C@@H](CO)OCP(=O)(O)O)c(=O)n1 [CIDOFOVIR] | 1.3 |  |  |  |  |  |  |  |  |  |  | > 250 |  |  | 10 |  | CC50 ([3]; CRFK cells): > 100 µM
6 | COC(=O)[C@H](C)NP(=O)(OC[C@H]1O[C@@H](n2cc(I)c(=O)[nH]c2=O)C(F)(F)[C@@H]1O)Oc1cccc2ccccc12 (stereo partly drawn) | > 20 | 46 | > 100 | > 50 | 133 | 92 | > 50 | > 50 | 25 | > 100 | ≥ 100 | > 50 | 134 | > 100 | > 100 | 60 | EC50 (Human alphaherpesvirus 3 [10]): > 50 µM; EC50 (Human alphaherpesvirus 3 [11]): 29 µM
7 | Nc1nc2c(ncn2COC(CO)CO)c(=O)[nH]1 [GANCICLOVIR] |  |  |  |  |  |  |  |  |  |  |  | > 100 |  |  | > 100 |  | 
8 | C[C@H](NP(=O)(OC[C@H]1O[C@@H](n2cc(Br)c(=O)[nH]c2=O)C(F)(F)[C@@H]1O)Oc1ccccc1)C(=O)OCc1ccccc1 (stereo partly drawn) | 11.6 | 91 | > 100 | > 50 | 148 | > 100 | > 50 | > 50 | 39 | > 100 | ≥ 50 | > 50 | 50 | > 100 | > 100 | 104 | 
9 | C[C@H](NP(=O)(OC[C@H]1O[C@@H](n2cc(I)c(=O)[nH]c2=O)C(F)(F)[C@@H]1O)Oc1ccccc1)C(=O)OCc1ccccc1 (stereo partly drawn) | 4.4 |  | ≥ 100 |  |  | ≥ 70 |  |  |  | 27 |  | > 100 |  | 50 | 58 |  | 
10 | COC(=O)[C@H](C)NP(=O)(OC[C@H]1O[C@@H](n2cc(I)c(=O)[nH]c2=O)C(F)(F)[C@@H]1O)Oc1ccccc1 (stereo partly drawn) | 28 | 258 | > 100 | > 50 | 126 | > 100 | > 50 | > 50 | > 50 | > 100 | 51 | > 50 | 226 | > 100 | > 100 | 176 | 
11 | O=c1[nH]c(=O)n([C@H]2C[C@H](O)[C@@H](CO)O2)cc1/C=C/Br [BRIVUDINE] | 30 |  |  |  |  | > 100 | ≥ 60 |  | 0.03 |  | 512 | ≥ 250 |  |  | 10 |  | EC50 (Human alphaherpesvirus 3 [10]): > 150 µM
